Laboratory results from ChEMBL document CHEMBL1152540, “Antioxidant efficacy of iridoid and phenylethanoid glycosides from the medicinal plant Teucrium chamaedris in cell-free systems” (Bioorg Med Chem, 2009).

Experiments:
[1] = test system: Radical scavenging activity; assay: Antioxidant activity assessed as DPPH radical scavenging activity after 30 mins by spectrophotometry; type: functional
[2] = Antioxidant activity assessed as inhibition of lipid peroxidation after 60 mins by TBARS assay; type: functional
Procedure, shortened: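 Olive oil (10.0 µg) was emulsified with Tween-40 in 0.2 M Tris-HCl, pH 7.4. The emulsion was UV-irradiated at 254 nm for 60 min, then stirred 24 h at room temperature. Thiobarbituric acid-reactive species were developed in a boiling water bath for 90 min and centrifuged, and the supernatant was read at 532 nm. Inhibition was given as % versus a blank without compound.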

[3] = Antioxidant activity assessed as inhibition of Fe3+ ion-induced 2-deoxyribose oxidation after 24 hrs by TBA method; type: functional
Procedure, shortened: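 EDTA, FeCl3 and H2O2 (1.0 mM each) were preincubated for 1 h at 37 °C. 2-Deoxyribose (28 mM) and ascorbic acid (1.0 mM) were then added. Compounds at 5, 10 or 20 µM (150 µL per 1350 µL mixture) were incubated 24 h at 37 °C. Degradation was measured with TBA 0.5%/TCA 2.5% at 90 °C for 3 h, read at 532 nm, in triplicate.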

[4] = Antioxidant activity assessed as inhibition of H2O2-induced bovine serum albumin oxidation after 10 mins by spectrophotometry; type: functional; conditions: in the assay text read “after 1 hr” for “after 10 mins”
Procedure, shortened: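 BSA (10 mg/mL) was incubated 1 h at 37 °C in 20 mM phosphate, pH 7.4, with FeCl3 400 µM, H2O2 3 mM, ascorbate 400 µM and metabolite at 5, 10 or 20 µM. Carbonyls were derivatized with DNPH (20 mM in 2 N HCl) and TCA 20%, then centrifuged. The pellet was washed with EtOH/EtOAc, dissolved in 6 M guanidine-HCl, pH 6.5, and read at 370 nm. Runs were in triplicate, as % versus blank.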

[5] = Antioxidant activity assessed as trolox equivalent of lipid peroxidation inhibition after 60 mins by TBARS assay; type: functional
[6] = Antioxidant activity assessed as trolox equivalent of inhibition of Fe3+ ion-induced 2-deoxyribose oxidation after 24 hrs by TBA method; type: functional
[7] = Antioxidant activity assessed as inhibition of H2O2-induced bovine serum albumin oxidation after 1 hr by spectrophotometry
[8] = Antioxidant activity assessed as trolox equivalent of inhibition of H2O2-induced bovine serum albumin oxidation after 1 hr by spectrophotometry
[9] = test system: Radical scavenging activity; assay: Antioxidant activity assessed as trolox equivalent of DPPH radical scavenging activity after 30 mins by spectrophotometry; type: functional
[10] = Antioxidant activity assessed as hydroxyl radical scavenging activity at 20 uM; type: functional

| Compound | IC50 [1] | IC50 [2] | IC50 [3] | IC50 [4] | Activity [1] | Activity [5] | Activity [6] | IC50 [7] | Activity [8] | Activity [9] | Activity [10] |
| --- | --- | --- | --- | --- | --- | --- | --- | --- | --- | --- | --- |
| Cc1c(C)c2c(c(C)c1O)CCC(C)(C(=O)O)O2 (stereo unspecified) [TROLOX] | 21 µM | 31.8 µM | 18 µM | 69.2 µM | – | – | – | – | – | – | – |
| COc1ccc(/C=C/C(=O)OC[C@H]2O[C@@H](O[C@H]3OC=C[C@@]4(O)[C@@H]3[C@](C)(O)C[C@@H]4O)[C@H](O)[C@@H](O)[C@@H]2O)cc1 | > 300 µM | 67.3 µM | 13.2 µM | – | Dose-dependent effect | 0.5 | 1.4 | 10.4 µM | 6.6 | – | – |
| CC(=O)O[C@]1(C)C[C@H](O)[C@@]2(O)C=CO[C@H](O[C@@H]3O[C@H](CO)[C@@H](O)[C@H](O)[C@H]3O)[C@H]21 | > 300 µM | 45.5 µM | 51 µM | 23.5 µM | Dose-dependent effect | 0.7 | 0.3 | – | 2.9 | – | – |
| CC(=O)O[C@]1(C)C[C@H](O)[C@H]2C=CO[C@H](O[C@@H]3O[C@H](CO)[C@@H](O)[C@H](O)[C@H]3O)[C@H]21 | > 300 µM | 44.2 µM | 52.2 µM | 38.9 µM | Dose-dependent effect | 0.7 | 0.3 | – | 1.8 | – | – |
| COc1cc(/C=C/C(=O)O[C@H]2[C@H](O[C@@H]3O[C@@H](C)[C@H](O)[C@@H](O)[C@H]3O[C@@H]3OC[C@H](O)[C@@H](O)[C@H]3O)[C@@H](O)[C@H](OCCc3ccc(O)c(O)c3)O[C@@H]2CO)ccc1O | 14 µM | 20.9 µM | 32 µM | 32.8 µM | Dose-dependent effect | 1.5 | 0.6 | – | 2.1 | 1.5 | – |
| COc1ccc(/C=C/C(=O)OC[C@H]2O[C@@H](O[C@H]3OC=C[C@H]4[C@@H]3[C@](C)(O)C[C@@H]4O)[C@H](O)[C@@H](O)[C@@H]2O)cc1OC | > 300 µM | – | – | – | – | – | – | – | – | – | – |
| COc1ccc(/C=C/C(=O)OC[C@H]2O[C@@H](O[C@H]3OC=C[C@@]4(O)[C@@H]3[C@](C)(O)C[C@@H]4O)[C@H](O)[C@@H](O)[C@@H]2O)cc1OC | > 300 µM | 33.1 µM | 26.5 µM | – | Dose-dependent effect | 1 | 0.7 | 10.7 µM | 6.5 | – | – |
| COc1cc(/C=C/C(=O)OC[C@H]2O[C@@H](OCCc3ccc(O)c(O)c3)[C@H](O)[C@@H](O[C@@H]3O[C@@H](C)[C@H](O)[C@@H](O)[C@H]3O[C@@H]3OC[C@H](O)[C@@H](O)[C@H]3O)[C@@H]2O)ccc1O | 11 µM | 46.7 µM | 37.3 µM | 18.1 µM | Dose-dependent effect | 0.7 | 0.5 | – | 3.8 | 1.9 | – |
| C[C@@H]1O[C@@H](O[C@@H]2[C@@H](O)[C@H](OCCc3ccc(O)c(O)c3)O[C@H](CO)[C@H]2OC(=O)/C=C/c2ccc(O)c(O)c2)[C@H](O)[C@H](O)[C@H]1O [ACETOSIDE] | 15.3 µM | 9.7 µM | 26.4 µM | 57.2 µM | Dose-dependent effect | 3.3 | 0.5 | – | 1.2 | 1.3 | – |
| C[C@@H]1O[C@@H](O[C@@H]2[C@@H](O)[C@H](OCCc3ccc(O)c(O)c3)O[C@H](CO)[C@H]2OC(=O)/C=C/c2ccc(O)c(O)c2)[C@H](O[C@@H]2OC[C@H](O)[C@@H](O)[C@H]2O)[C@H](O)[C@H]1O | 16.5 µM | 16.3 µM | 34.6 µM | 44.8 µM | Dose-dependent effect | 2 | 0.5 | – | 1.5 | 1.4 | 54.7% |
| COc1ccc(/C=C/C(=O)OC[C@H]2O[C@@H](O[C@H]3OC=C[C@@]4(O)[C@@H]3[C@](C)(O)C[C@@H]4O)[C@H](O[C@@H]3O[C@H](CO)[C@@H](O)[C@H](O)[C@H]3O)[C@@H](O)[C@@H]2O)cc1 | > 300 µM | 39 µM | 12.9 µM | 12.8 µM | Dose-dependent effect | 0.8 | 1.4 | – | 5.4 | – | – |
| C[C@@H]1O[C@@H](O[C@@H]2[C@@H](O)[C@H](OCCc3ccc(O)c(O)c3)O[C@H](COC(=O)/C=C/c3ccc(O)c(O)c3)[C@H]2O)[C@H](O[C@@H]2OC[C@H](O)[C@@H](O)[C@H]2O)[C@H](O)[C@H]1O | 38.3 µM | 26.3 µM | 33.5 µM | 38 µM | Dose-dependent effect | 1.2 | 0.7 | – | 1.8 | 0.5 | – |
